Our source for the inhibition, Activity and fold change (FC) values is ChEMBL document CHEMBL2069269, “Anti-inflammatory Effect of a Cell-Penetrating Peptide Targeting the Nrf2/Keap1 Interaction” (2012).

In experiment [1] the target is Kelch-like ECH-associated protein 1 (Homo sapiens) (UniProt Q14145). Kind of experiment: Inhibition of Keap1 interaction with Nrf2 in human THP1 cells assessed as increase in HO-1 mRNA expression at 100 uM from 3 to 6 hrs by qRT-PCR analysis. Format: cell-based. Particulars: THP-1. A digest of the protocol: (§1)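 Human THP-1 monocytes were incubated with peptide over a time course. HO-1 mRNA was measured by qRT-PCR and normalised to GAPDH mRNA. Data are means ± SEM, n = 3. A dose series of 7.5, 18.75, 37.5 and 75 μM was also tested by the same read-out.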
Sequence of Kelch-like ECH-associated protein 1 (Homo sapiens) (Q14145 whole entry): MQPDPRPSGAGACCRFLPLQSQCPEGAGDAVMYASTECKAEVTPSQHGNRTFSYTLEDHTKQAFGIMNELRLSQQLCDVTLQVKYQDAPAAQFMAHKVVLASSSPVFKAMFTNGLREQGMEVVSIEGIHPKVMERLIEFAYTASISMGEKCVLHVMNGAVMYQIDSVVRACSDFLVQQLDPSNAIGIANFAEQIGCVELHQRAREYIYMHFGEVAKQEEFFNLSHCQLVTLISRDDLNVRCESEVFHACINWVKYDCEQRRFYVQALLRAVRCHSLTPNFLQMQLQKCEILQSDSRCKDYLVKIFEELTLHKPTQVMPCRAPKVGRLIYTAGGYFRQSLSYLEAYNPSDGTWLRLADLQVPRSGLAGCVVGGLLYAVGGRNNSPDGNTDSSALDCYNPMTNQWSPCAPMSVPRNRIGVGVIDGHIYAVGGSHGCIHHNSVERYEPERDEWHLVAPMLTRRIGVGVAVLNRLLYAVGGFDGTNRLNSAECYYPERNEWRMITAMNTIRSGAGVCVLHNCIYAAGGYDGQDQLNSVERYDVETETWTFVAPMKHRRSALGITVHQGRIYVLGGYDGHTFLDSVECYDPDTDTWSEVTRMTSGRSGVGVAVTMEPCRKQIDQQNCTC
A general note: Real-time PCR tracks product formation cycle by cycle.

The target is the same in experiment [2]. As to the kind of experiment: Inhibition of Keap1 interaction with Nrf2 in human THP1 cells assessed as increase in Nrf2 protein expression at 100 uM from 1 to 6 hrs by Western blot analysis. To be noted: THP-1. Format: cell-based. In a few lines:
(§2)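 THP-1 cells were incubated with peptide over a time course, alongside a peptide scrambled in the Keap1-binding 14mer region. Nrf2 protein was detected in cell lysates by Western blot.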

Experiment [3] shares this target. As to the kind of experiment: Inhibition of Keap1 interaction with Nrf2 in human THP1 cells assessed as increase in HO-1 mRNA expression at 100 uM from 2 to 8 hrs by qRT-PCR analysis. It counts as cell-based. To be noted: THP-1. In a few lines: as §1
The target is the same in experiment [4]. As to the kind of experiment: Inhibition of Keap1 interaction with Nrf2 in human THP1 cells assessed as increase in HO-1 protein expression at 100 uM at 9 to 16 hrs by Western blot analysis. It counts as cell-based. To be noted: THP-1. In a few lines: (§3)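 THP-1 monocytes were treated with peptide or the scrambled-sequence control peptide over a time course. HO-1 protein was assessed by Western blot. The blot shown is representative of n = 3 experiments.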
(In general: In western blotting, separated proteins are transferred to a membrane and probed.)

Experiment [5] shares this target. Kind of experiment: Inhibition of Keap1 interaction with Nrf2 in human THP1 cells assessed as increase in Nrf2 protein expression at 100 uM after 3 hrs by Western blot analysis. It counts as cell-based. To be noted: THP-1. A digest of the protocol: as §2
Experiment [6] deals with THP-1. As to the kind of experiment: Upregulation of Nrf2 mRNA expression in human THP1 cells at 100 uM by qRT-PCR analysis. Format: functional, cell-based.
For experiment [7], the target named is Kelch-like ECH-associated protein 1 (Homo sapiens) (UniProt Q14145). Kind of experiment: Inhibition of Keap1 interaction with Nrf2 in human THP1 cells assessed as increase in HO-1 mRNA expression at 75 uM at 6 hrs by qRT-PCR analysis relative to control. Format: cell-based. To be noted: THP-1. A digest of the protocol: as §1
For experiment [8] the target is unchanged. As to the kind of experiment: Inhibition of Keap1 interaction with Nrf2 in human THP1 cells assessed as increase in HO-1 protein expression at 100 uM at 12 hrs by Western blot analysis. It counts as cell-based. Particulars: THP-1. A digest of the protocol:
as §3

Experiment [9] has the same target. Kind of experiment: Inhibition of Keap1 interaction with Nrf2 in human THP1 cells assessed as increase in HO-1 protein expression by Western blot analysis. Particulars: THP-1. It counts as cell-based. In a few lines: as §3
For experiment [10] the target is unchanged. Kind of experiment: Inhibition of Keap1 interaction with Nrf2 in human THP1 cells assessed as increase in HO-1 protein expression at 37.5 uM by Western blot analysis. It counts as cell-based. Particulars: THP-1.
The subject of experiment [11] is THP-1. Kind of experiment: Antiinflammatory activity in human THP1 cells assessed as inhibition of LPS-induced TNFalpha mRNA expression at 100 uM incubated for 4 hrs prior to LPS-stimulation measured after 3 hrs by qRT-PCR analysis.

The structures appear in SMILES notation. The source made the active and inactive calls. The calls are words filed in the database; no cut-off is given here. Where a SMILES comes first, the peptide text is derived from it.

As a reminder, the inhibition is how much of the control response was suppressed. With `CC(C)C[C@H](NC(=O)[C@H](CCCNC(=N)N)NC(=O)[C@H](CCCNC(=N)N)NC(=O)[C@H](CCCNC(=N)N)NC(=O)[C@H](CCC(N)=O)NC(=O)[C@H](CCCNC(=N)N)NC(=O)[C@H](CCCNC(=N)N)NC(=O)[C@H](CCCCN)NC(=O)[C@H](CCCCN)NC(=O)[C@H](CCCNC(=N)N)NC(=O)CNC(=O)[C@@H](N)Cc1ccc(O)cc1)C(=O)N[C@@H](CC(=O)O)C(=O)N[C@@H](CCC(=O)O)C(=O)N[C@@H](CCC(=O)O)C(=O)N[C@H](C(=O)NCC(=O)N[C@@H](CCC(=O)O)C(=O)N[C@@H](Cc1ccccc1)C(=O)N[C@@H](CC(C)C)C(=O)N1CCC[C@H]1C(=O)O)[C@@H](C)O`, the inhibition entry in experiment [1] is “Active”.
As for `CC[C@H](C)[C@H](NC(=O)[C@H](CC(=O)O)NC(=O)[C@@H](NC(=O)CNC(=O)[C@H](Cc1ccccc1)NC(=O)[C@H](CCC(=O)O)NC(=O)[C@H](CCCNC(=N)N)NC(=O)[C@H](CCCNC(=N)N)NC(=O)[C@H](CCCNC(=N)N)NC(=O)[C@H](CCC(N)=O)NC(=O)[C@H](CCCNC(=N)N)NC(=O)[C@H](CCCNC(=N)N)NC(=O)[C@H](CCCCN)NC(=O)[C@H](CCCCN)NC(=O)[C@H](CCCNC(=N)N)NC(=O)CNC(=O)[C@@H](N)Cc1ccc(O)cc1)[C@@H](C)O)C(=O)N[C@@H](CCC(N)=O)C(=O)N[C@@H](CC(C)C)C(=O)N[C@H](C(=O)N[C@@H](CCC(=O)O)C(=O)N1CCC[C@H]1C(=O)N[C@@H](CCC(N)=O)C(=O)N[C@@H](CC(C)C)C(=O)N[C@@H](CCC(=O)O)C(=O)O)[C@@H](C)CC` (H-YGRKKRRQRRREFGTDIQLIEPQLE-OH), the inhibition entry in experiment [2], in experiment [3] and in experiment [4] was “inactive” in each case.
Consider `CC[C@H](C)[C@H](NC(=O)[C@@H]1CCCN1C(=O)[C@H](CC(C)C)NC(=O)[C@H](Cc1ccccc1)NC(=O)[C@H](CCC(=O)O)NC(=O)CNC(=O)[C@@H](NC(=O)[C@H](CCC(=O)O)NC(=O)[C@H](CCC(=O)O)NC(=O)[C@H](CC(=O)O)NC(=O)[C@H](CC(C)C)NC(=O)[C@H](CCC(N)=O)NC(=O)[C@H](CC(C)C)NC(=O)[C@H](CCCNC(=N)N)NC(=O)[C@H](CCCNC(=N)N)NC(=O)[C@H](CCCNC(=N)N)NC(=O)[C@H](CCC(N)=O)NC(=O)[C@H](CCCNC(=N)N)NC(=O)[C@H](CCCNC(=N)N)NC(=O)[C@H](CCCCN)NC(=O)[C@H](CCCCN)NC(=O)[C@H](CCCNC(=N)N)NC(=O)CNC(=O)[C@@H](N)Cc1ccc(O)cc1)[C@@H](C)O)C(=O)N[C@@H](CCC(N)=O)C(=O)O`, for which the inhibition result in experiment [1] was “inactive”. Besides, the inhibition entry in [5], in experiment [8] and in experiment [10] was “Active” in each case. In the experiment with THP-1 [6], the outcome was inactive. Further, in [7], the fold change (FC) was 24. Further, in experiment [9], the inhibition result was “Dose-dependent effect”. The inhibition at 100 µM in the experiment on THP-1 [11] was 61%.
As to `CC(C)C[C@H](NC(=O)[C@H](Cc1ccccc1)NC(=O)[C@H](CCC(=O)O)NC(=O)CNC(=O)[C@@H](NC(=O)[C@H](CCC(=O)O)NC(=O)[C@H](CCC(=O)O)NC(=O)[C@H](CC(=O)O)NC(=O)[C@H](CC(C)C)NC(=O)[C@H](CCC(N)=O)NC(=O)[C@H](CC(C)C)NC(=O)[C@H](CCC(N)=O)NC(=O)[C@H](C)NC(=O)[C@H](Cc1ccccc1)NC(=O)[C@H](Cc1ccccc1)NC(=O)[C@H](C)NC(=O)[C@H](CCCNC(=N)N)NC(=O)[C@H](CCCNC(=N)N)NC(=O)[C@H](CCCNC(=N)N)NC(=O)[C@H](CCC(N)=O)NC(=O)[C@H](CCCNC(=N)N)NC(=O)[C@H](CCCNC(=N)N)NC(=O)[C@H](CCCCN)NC(=O)[C@H](CCCCN)NC(=O)[C@H](CCCNC(=N)N)NC(=O)CNC(=O)[C@@H](N)Cc1ccc(O)cc1)[C@@H](C)O)C(=O)O` (H-YGRKKRRQRRRAFFAQLQLDEETGEFL-OH), the inhibition result in experiment [1] is “inactive”.
As for `CC[C@H](C)[C@H](NC(=O)[C@@H]1CCCN1C(=O)[C@H](CC(C)C)NC(=O)[C@H](Cc1ccccc1)NC(=O)[C@H](CCC(=O)O)NC(=O)CNC(=O)[C@@H](NC(=O)[C@H](CCC(=O)O)NC(=O)[C@H](CCC(=O)O)NC(=O)[C@H](CC(=O)O)NC(=O)[C@H](CC(C)C)NC(=O)[C@H](CCC(N)=O)NC(=O)[C@@H](N)CC(C)C)[C@@H](C)O)C(=O)N[C@@H](CCC(N)=O)C(=O)O`, the inhibition result in [3] was “inactive”.
